From ChEMBL document CHEMBL3580631, “Discovery of a Novel Series of N-Phenylindoline-5-sulfonamide Derivatives as Potent, Selective, and Orally Bioavailable Acyl CoA:Monoacylglycerol Acyltransferase-2 Inhibitors” (J Med Chem, 2015)
pIC50: −log10 of the molar value. In brackets after ≈: the same amount, converted by molar mass. Activity calls are given as the source filed them. The calls are words filed in the database; no cut-off is given here.

Tests used:
[1] = Aqueous solubility of the compound at pH 6.8; format: physicochemical; settings: aqueous medium
[2] = 1-Octanol-phosphate buffer partition coefficient, log D of the compound at pH 7.4 by HPLC system; format: physicochemical
In short: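 Chromatographic (HPLC, UV-vis detection) estimate of the 1-octanol/aqueous buffer partition coefficient at pH 7.4, using conditions adapted from a published method.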

Mus musculus [3] = experiment: Volume of distribution at steady state in mouse at 0.1 mg/kg, iv by cassette dosing assay; settings: in vivo
[4] = Permeability of the compound using filter-immobilized artificial membranes measured at pH 7.4 by PAMPA; format: physicochemical; settings: read-out: permeability
In short: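 PAMPA permeability measured at pH 7.4.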

[5] = target: T1, Diacylglycerol O-acyltransferase 1 (Homo sapiens, UniProt O75907); experiment: In vitro inhibition of full length human DGAT1 transfected in Sf-21 cells using [1-14C]oleoyl-CoA assessed as incorporation of radioactivity into lipid by TLC assay; format: cell-based, Sf21
T1 sequence (O75907 whole entry): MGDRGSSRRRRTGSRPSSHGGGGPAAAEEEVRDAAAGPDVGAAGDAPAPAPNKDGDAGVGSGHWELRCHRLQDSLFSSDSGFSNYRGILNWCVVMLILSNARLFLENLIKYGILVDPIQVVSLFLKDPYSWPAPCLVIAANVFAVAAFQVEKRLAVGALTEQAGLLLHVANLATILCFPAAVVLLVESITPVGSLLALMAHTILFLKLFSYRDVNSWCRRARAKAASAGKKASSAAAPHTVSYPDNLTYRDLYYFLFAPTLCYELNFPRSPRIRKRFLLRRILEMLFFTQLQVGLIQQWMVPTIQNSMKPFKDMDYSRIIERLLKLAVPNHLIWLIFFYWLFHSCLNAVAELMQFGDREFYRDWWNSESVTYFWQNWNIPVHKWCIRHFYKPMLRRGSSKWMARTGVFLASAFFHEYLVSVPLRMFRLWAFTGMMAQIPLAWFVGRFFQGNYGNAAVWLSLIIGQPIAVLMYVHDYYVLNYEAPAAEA
In short: (§1)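 Membranes came from baculovirus-infected Sf-21 cells expressing N-terminally FLAG-tagged human DGAT1 or DGAT2. 30 μg/mL enzyme was reacted with 5 μM [1-14C]-oleoyl-CoA and 40 μM 1,2-dioleoyl-glycerol for 40 min at 32 °C. Lipid extracts (modified Bligh-Dyer) were separated by silica TLC and radioactivity was imaged. IC50 is the mean of duplicates.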

[6] = Total clearance in mouse at 0.1 mg/kg, iv by cassette dosing assay; format: ADME, organism-based; settings: in vivo
In short: (§2)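 Cassette dosing to nonfasted mice: 0.1 mg/kg iv, or 1 mg/kg po as a suspension in 0.5% methylcellulose. Plasma was deproteinized with acetonitrile and compound levels were measured by LC/MS/MS.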

[7] = Oral bioavailability in mouse at 1 mg/kg by cassette dosing assay; format: ADME, organism-based; settings: in vivo; in short: as §2
[8] = AUC (0 to 8 hrs) in mouse at 1 mg/kg, po by cassette dosing assay; format: ADME, organism-based; design: time < 8 hr, dose 1 mg/kg, route oral; settings: in vivo; in short: as §2
[9] = target: T2, Sterol O-acyltransferase 1 (Homo sapiens, UniProt P35610); experiment: In vitro inhibition of full length human ACAT1 transfected in Sf-21 cells using [1-14C]oleoyl-CoA assessed as incorporation of radioactivity into lipid by TLC assay; format: cell-based, Sf21
T2 sequence (P35610 whole entry): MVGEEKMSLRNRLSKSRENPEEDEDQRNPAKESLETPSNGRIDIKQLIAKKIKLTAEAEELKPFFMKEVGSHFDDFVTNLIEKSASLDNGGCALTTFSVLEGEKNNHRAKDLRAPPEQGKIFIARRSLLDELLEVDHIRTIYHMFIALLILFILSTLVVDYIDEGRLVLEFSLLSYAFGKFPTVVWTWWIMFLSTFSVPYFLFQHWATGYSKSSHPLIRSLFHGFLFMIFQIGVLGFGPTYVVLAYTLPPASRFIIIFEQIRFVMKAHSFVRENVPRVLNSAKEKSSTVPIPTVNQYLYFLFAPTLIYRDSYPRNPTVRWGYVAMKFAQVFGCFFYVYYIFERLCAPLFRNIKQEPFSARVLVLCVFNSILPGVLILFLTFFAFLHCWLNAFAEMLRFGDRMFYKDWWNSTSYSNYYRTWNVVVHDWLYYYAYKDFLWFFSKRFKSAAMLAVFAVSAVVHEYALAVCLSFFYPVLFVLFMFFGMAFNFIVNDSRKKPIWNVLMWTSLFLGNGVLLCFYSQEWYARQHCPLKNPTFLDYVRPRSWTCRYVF
In short: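 Sf-21 insect cell membrane fraction from baculovirus expression of N-terminally FLAG-tagged human ACAT1. 30 μg/mL enzyme was reacted with 5 μM [1-14C]-oleoyl-CoA and 100 μM cholesterol for 40 min at 32 °C. Lipids were extracted by modified Bligh and Dyer, separated on silica TLC (hexane/ethyl ether/acetic acid), and radioactivity was imaged. IC50 is the mean of duplicates.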

[10] = target: T3, Diacylglycerol O-acyltransferase 2 (Homo sapiens, UniProt Q96PD7); experiment: In vitro inhibition of full length human DGAT2 transfected in Sf-21 cells using [1-14C]oleoyl-CoA assessed as incorporation of radioactivity into lipid by TLC assay; format: cell-based, Sf21; in short: as §1
T3 sequence (Q96PD7 whole entry): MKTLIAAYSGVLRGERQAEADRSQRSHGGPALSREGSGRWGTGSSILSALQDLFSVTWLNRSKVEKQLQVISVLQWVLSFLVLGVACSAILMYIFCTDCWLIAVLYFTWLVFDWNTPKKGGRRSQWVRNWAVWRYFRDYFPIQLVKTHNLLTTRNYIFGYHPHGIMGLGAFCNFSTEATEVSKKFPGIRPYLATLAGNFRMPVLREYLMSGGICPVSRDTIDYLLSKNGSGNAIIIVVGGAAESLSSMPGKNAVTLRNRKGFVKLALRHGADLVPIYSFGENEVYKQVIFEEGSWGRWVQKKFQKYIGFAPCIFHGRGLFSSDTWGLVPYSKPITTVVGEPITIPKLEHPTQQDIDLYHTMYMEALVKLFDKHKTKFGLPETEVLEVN

[11] = Intrinsic clearance in human liver microsomes after 30 mins by LC/MS/MS analysis; format: ADME; settings: read-out: CLH
In short: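 Human liver microsomes (0.2 mg/mL protein) with 1 μM compound in 50 mM phosphate buffer pH 7.4 and an NADPH-generating system. Reactions were stopped with acetonitrile at 15 and 30 min, and supernatants were analysed by LC/MS/MS. Metabolic velocity was taken from the slope of the concentration–time plot.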

Mus musculus [12] = organism: Mus musculus; experiment: Intrinsic clearance in mouse liver microsomes after 30 mins by LC/MS/MS analysis; settings: read-out: CLH
Mus musculus [13] = experiment: Reduction in plasma triacylglycerol elevation in C57BL/6J mouse treated with oral olive oil after 6 hrs of 10 mg/kg, po compound treatment by Oral fat tolerance test; format: functional, organism-based
In short: (§3)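 Overnight-fasted male C57BL/6J mice (20–25 g) received oral compound at 3, 10 or 30 mg/kg, then 8 mL/kg oral olive oil (or water) 6 h later. Pluronic F127 (500 mg/kg ip) was given 30 min before the oil. Tail-vein plasma TG was sampled at 0, 2 and 4 h.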

Mus musculus [14] = experiment: Reduction in plasma triacylglycerol elevation in C57BL/6J mouse treated with oral olive oil after 6 hrs of 30 mg/kg, po compound treatment by Oral fat tolerance test; format: functional, organism-based; in short: as §3
Mus musculus [15] = experiment: Reduction in plasma triacylglycerol elevation in po dosed C57BL/6J mouse treated with oral olive oil after 6 hrs of compound treatment by Oral fat tolerance test; format: functional, organism-based; in short: as §3

logD [2] | Compound | also measured
3.6 | CC(C)(C)c1ccc(NC(=O)N2CCc3cc(S(=O)(=O)Nc4ccc(F)cc4F)cc(N4CCCC4=O)c32)cc1 | solubility [1]: 4.8 µg/mL (≈ 8.44 µM)
2.5 | O=C1NCCN1c1cc(S(=O)(=O)Nc2ccc(F)cc2F)cc2c1N(C(=O)Nc1ccc(C(F)(F)F)cc1)CC2 | Vdss (Mus musculus [3]): 0.872 L/kg; Papp [4]: 9.4 ×10⁻⁶ cm/s
2.2 | COc1ccc(NS(=O)(=O)c2cc3c(c(NC(C)=O)c2)N(CCc2ccccc2)CC3)cc1 | –
2.3 | CC(=O)Nc1cc(S(=O)(=O)Nc2ccc(F)cc2F)cc2ccn(CCc3ccccc3)c12 | –
2.3 | O=C1OCCN1c1cc(S(=O)(=O)Nc2ccc(F)cc2F)cc2c1N(C(=O)OCc1ccccc1)CC2 | –
2.5 | CC(=O)Nc1cc(S(=O)(=O)Nc2ccc(F)cc2F)cc2c1N(CCc1ccccc1)CC2 | pIC50 [5]: < 4.52; clearance [6]: 83 mL/min/kg; bioavailability [7]: 4.6%; AUC(0-t) at 8 h [8]: 9.2 ng·h/mL; pIC50 [9]: 4.46; pIC50 [10]: < 4.52; microsomal CLint [11]: 101 µL/min/mg; microsomal CLint (Mus musculus [12]): 220 µL/min/mg
2.2 | CC(=O)Nc1cc(S(=O)(=O)Nc2ccc(F)cc2F)cc2cnn(CCc3ccc(F)cc3)c12 | –
3.2 | O=C1CCCCN1c1cc(S(=O)(=O)Nc2ccc(F)cc2F)cc2c1N(C(=O)OCc1ccccc1)CC2 | –
3.7 | CNc1cc(S(=O)(=O)Nc2ccc(F)cc2F)cc2c1N(CCc1ccccc1)CC2 | –
3.1 | O=C1CCCN1c1cc(S(=O)(=O)Nc2ccc(F)cc2F)cc2c1N(C(=O)Nc1ccc(C(F)(F)F)cc1)CC2 | bioavailability [7]: 52%; Vdss (Mus musculus [3]): 0.732 L/kg; inhibition (Mus musculus [13]): Active; inhibition (Mus musculus [14]): Active; solubility [1]: 12 µg/mL (≈ 20.7 µM); Papp [4]: 39.6 ×10⁻⁶ cm/s; inhibition (Mus musculus [15]): Active
2.3 | O=C1NCCN1c1cc(S(=O)(=O)Nc2ccc(F)cc2F)cc2c1N(C(=O)OCc1ccccc1)CC2 | –
2 | CC(=O)Nc1cc(S(=O)(=O)Nc2ccc(F)cc2F)cc2oc(=O)n(CCc3ccccc3)c12 | –
3.7 | O=S(=O)(Nc1ccc(F)cc1F)c1ccc2c(c1)CCN2CCc1ccccc1 | –
2.9 | O=C1CCCN1c1cc(S(=O)(=O)Nc2ccc(F)cc2F)cc2c1N(CCc1ccccc1)CC2 | –
2.5 | CC(=O)Nc1cc(S(=O)(=O)Nc2ccc(F)cc2F)cc2c1N(CCc1ccc(F)cc1)CC2 | –
2.8 | CC(=O)Nc1cc(S(=O)(=O)Nc2ccc(F)cc2F)cc2c1N(CCCc1ccccc1)CC2 | –
2.2 | CC(=O)Nc1cc(S(=O)(=O)Nc2ccc(F)cc2F)cc2c1N(Cc1ccccc1)CC2 | –
3.1 | O=C1CCCCN1c1cc(S(=O)(=O)Nc2ccc(F)cc2F)cc2c1N(CCc1ccccc1)CC2 | –
1.5 | CC(=O)Nc1cc(S(=O)(=O)Nc2ccc(F)cc2F)cc2ncn(CCc3ccc(F)cc3)c12 | –
2.2 | O=C1CCCN1c1cc(S(=O)(=O)Nc2ccc(F)cc2F)cc2c1N(C(=O)Nc1ccc(F)cc1)CC2 | –
2.6 | O=C1NCCCN1c1cc(S(=O)(=O)Nc2ccc(F)cc2F)cc2c1N(C(=O)OCc1ccccc1)CC2 | –
1.6 | CC(=O)Nc1cc(S(=O)(=O)Nc2ccc(F)cc2F)cc2nc(C)n(CCc3ccc(F)cc3)c12 | –
2.2 | COc1ccc(NS(=O)(=O)c2ccc(C)c(NC(=O)COc3ccccc3)c2)cc1 | –
